Measured values reported in ChEMBL document CHEMBL4270599, “Synthesis of a 3'-C-ethynyl-β-d-ribofuranose purine nucleoside library: Discovery of C7-deazapurine analogs as potent antiproliferative nucleosides” (Eur J Med Chem, 2018).

Key:
HeLa = test: Antiproliferative activity against human HeLa cells after 72 hrs by Coulter counter method; type: functional, cell-based
How it was run: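 Cell count assay in 96-well microtiter plates; (5–7.5) × 10⁴ tumor cells per well plus test compound. Cells proliferated at 37 °C in humidified CO₂-controlled atmosphere, 48 h for murine leukemia L1210, 72 h for human lymphocytic CEM and cervix carcinoma HeLa. Counted by Coulter counter; IC₅₀ is the concentration that inhibits proliferation by 50%.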

RPMI-8226 = test: Cytotoxicity against human RPMI8226 cells after 48 hrs by SRB assay; type: functional; settings: RPMI-8226, 48 h
NCI-H226 [1] = test: Cytotoxicity against human NCI-H226 cells after 48 hrs by SRB assay; type: functional; settings: NCI-H226, 48 h
SW-620 = test: Cytotoxicity against human SW620 cells after 48 hrs by SRB assay; type: functional; settings: SW-620, 48 h
SNB-19 = test: Cytotoxicity against human SNB19 cells after 48 hrs by SRB assay; type: functional; settings: SNB-19, 48 h
CCRF-CEM [2] = test: Growth inhibition of human CCRF-CEM cells assessed as cell growth at 10^-8 M incubated for 48 hrs by sulforhodamine B assay relative to control; type: functional; settings: read-out: Activity
NCI-H322M [3] = test: Growth inhibition of human NCI-H322M cells assessed as cell growth at 10^-8 M incubated for 48 hrs by sulforhodamine B assay relative to control; type: functional; settings: read-out: Activity
SF-295 = test: Growth inhibition of human SF295 cells assessed as cell growth at 10^-8 M incubated for 48 hrs by sulforhodamine B assay relative to control; type: functional; settings: SF-295, 48 h, read-out: Activity
MDA-MB-435 = test: Growth inhibition of human MDA-MB-435 cells assessed as cell growth at 10^-8 M incubated for 48 hrs by sulforhodamine B assay relative to control; type: functional; settings: MDA-MB-435, 48 h, read-out: Activity
SK-MEL-2 = test: Growth inhibition of human SK-MEL-2 cells assessed as cell growth at 10^-8 M incubated for 48 hrs by sulforhodamine B assay relative to control; type: functional; settings: SK-MEL-2, 48 h, read-out: Activity
SN12C [4] = test: Growth inhibition of human SN12C cells assessed as cell growth at 10^-8 M incubated for 48 hrs by sulforhodamine B assay relative to control; type: functional; settings: read-out: Activity
TK-10 = test: Growth inhibition of human TK10 cells assessed as cell growth at 10^-8 M incubated for 48 hrs by sulforhodamine B assay relative to control; type: functional; settings: TK-10, 48 h, read-out: Activity
DU-145 = test: Growth inhibition of human DU145 cells assessed as cell growth at 10^-8 M incubated for 48 hrs by sulforhodamine B assay relative to control; type: functional; settings: DU-145, 48 h, read-out: Activity
T47D = test: Growth inhibition of human T47D cells assessed as cell growth at 10^-8 M incubated for 48 hrs by sulforhodamine B assay relative to control; type: functional; settings: read-out: Activity
MDA-MB-468 = test: Growth inhibition of human MDA-MB-468 cells assessed as cell growth at 10^-8 M incubated for 48 hrs by sulforhodamine B assay relative to control; type: functional; settings: MDA-MB-468, 48 h, read-out: Activity
NCI-H226 [5] = test: Growth inhibition of human NCI-H226 cells assessed as cell growth at 10^-7 M incubated for 48 hrs by sulforhodamine B assay relative to control; type: functional; settings: NCI-H226, 48 h, read-out: Activity
NCI-H322M [6] = test: Growth inhibition of human NCI-H322M cells assessed as cell growth at 10^-7 M incubated for 48 hrs by sulforhodamine B assay relative to control; type: functional; settings: read-out: Activity
OVCAR-3 [7] = test: Growth inhibition of human OVCAR3 cells assessed as cell growth at 10^-7 M incubated for 48 hrs by sulforhodamine B assay relative to control; type: functional; settings: OVCAR-3, 48 h, read-out: Activity
A549 = test: Growth inhibition of human A549/ATCC cells assessed as cell growth at 10^-6 M incubated for 48 hrs by sulforhodamine B assay relative to control; type: functional; settings: A549, 48 h, read-out: Activity
M14 = test: Growth inhibition of human M14 cells assessed as cell growth at 10^-6 M incubated for 48 hrs by sulforhodamine B assay relative to control; type: functional; settings: M14, 48 h, read-out: Activity
OVCAR-3 [8] = test: Growth inhibition of human OVCAR3 cells assessed as cell growth at 10^-6 M incubated for 48 hrs by sulforhodamine B assay relative to control; type: functional; settings: OVCAR-3, 48 h, read-out: Activity
OVCAR-4 = test: Growth inhibition of human OVCAR4 cells assessed as cell growth at 10^-6 M incubated for 48 hrs by sulforhodamine B assay relative to control; type: functional; settings: OVCAR-4, 48 h, read-out: Activity
OVCAR-8 = test: Growth inhibition of human OVCAR8 cells assessed as cell growth at 10^-6 M incubated for 48 hrs by sulforhodamine B assay relative to control; type: functional; settings: OVCAR-8, 48 h, read-out: Activity
786-0 = test: Growth inhibition of human 786-0 cells assessed as cell growth at 10^-6 M incubated for 48 hrs by sulforhodamine B assay relative to control; type: functional; settings: 786-0, 48 h, read-out: Activity
PC-3 = test: Growth inhibition of human PC3 cells assessed as cell growth at 10^-6 M incubated for 48 hrs by sulforhodamine B assay relative to control; type: functional; settings: PC-3, 48 h, read-out: Activity
BT-549 = test: Growth inhibition of human BT549 cells assessed as cell growth at 10^-6 M incubated for 48 hrs by sulforhodamine B assay relative to control; type: functional; settings: BT-549, 48 h, read-out: Activity
CCRF-CEM [9] = test: Growth inhibition of human CCRF-CEM cells assessed as cell growth at 10^-5 M incubated for 48 hrs by sulforhodamine B assay relative to control; type: functional; settings: read-out: Activity
KM12 = test: Growth inhibition of human KM12 cells assessed as cell growth at 10^-5 M incubated for 48 hrs by sulforhodamine B assay relative to control; type: functional; settings: KM12, 48 h, read-out: Activity
U-251 = test: Growth inhibition of human U251 cells assessed as cell growth at 10^-5 M incubated for 48 hrs by sulforhodamine B assay relative to control; type: functional; settings: U-251, 48 h, read-out: Activity
SN12C [10] = test: Growth inhibition of human SN12C cells assessed as cell growth at 10^-5 M incubated for 48 hrs by sulforhodamine B assay relative to control; type: functional; settings: read-out: Activity
Hs-578T = test: Growth inhibition of human Hs 578T cells assessed as cell growth at 10^-5 M incubated for 48 hrs by sulforhodamine B assay relative to control; type: functional; settings: read-out: Activity
[11] = Antiproliferative activity against HELF cells after 4 days by Coulter counter method; type: cell-based; settings: Homo sapiens, 96 h
[12] = read-out: LC50 (the source's name)

C#C[C@@]1(O)[C@@H](CO)O[C@@H](n2cc(F)c3c(N)ncnc32)[C@@H]1O
IC50 (HeLa): 150 nM | CC50 (RPMI-8226; [12]): > 100000 nM | TGI (RPMI-8226; read-out: TGI): 1980 nM | GI50 (RPMI-8226; read-out: pGI50 (converted)): 219 nM | TGI (RPMI-8226; read-out: pTGI (converted)): 2000 nM | TGI (NCI-H226 [1]; read-out: TGI): 2630 nM | GI50 (NCI-H226 [1]; read-out: pGI50 (converted)): 525 nM | CC50 (NCI-H226 [1]; read-out: pLC50 (the source's name) (converted)): > 100000 nM | TGI (NCI-H226 [1]; read-out: pTGI (converted)): 2630 nM | CC50 (SW-620; [12]): > 100000 nM | TGI (SW-620; read-out: TGI): 2900 nM | GI50 (SW-620; read-out: pGI50 (converted)): 158 nM | TGI (SW-620; read-out: pTGI (converted)): 2880 nM | CC50 (SNB-19; [12]): > 100000 nM | TGI (SNB-19; read-out: TGI): 13700 nM | GI50 (SNB-19; read-out: pGI50 (converted)): 525 nM | TGI (SNB-19; read-out: pTGI (converted)): 13800 nM | growth at 0.01 µM (CCRF-CEM [2]): 95% | growth at 0.01 µM (NCI-H322M [3]): 93% | growth at 0.01 µM (SF-295): 98% | growth at 0.01 µM (MDA-MB-435): 98% | growth at 0.01 µM (SK-MEL-2): 103% | growth at 0.01 µM (SN12C [4]): 94% | growth at 0.01 µM (TK-10): 95% | growth at 0.01 µM (DU-145): 103% | growth at 0.01 µM (T47D): 101% | growth at 0.01 µM (MDA-MB-468): 92% | growth at 0.1 µM (NCI-H226 [5]): 95% | growth at 0.1 µM (NCI-H322M [6]): 94% | growth at 0.1 µM (OVCAR-3 [7]): 107% | growth at 1 µM (A549): 19% | growth at 1 µM (M14): 29% | growth at 1 µM (OVCAR-3 [8]): 52% | growth at 1 µM (OVCAR-4): 50% | growth at 1 µM (OVCAR-8): 15% | growth at 1 µM (786-0): 43% | growth at 1 µM (PC-3): 11% | growth at 1 µM (BT-549): 45% | growth at 10 µM (CCRF-CEM [9]): 5% | growth at 10 µM (KM12): 7% | growth at 10 µM (U-251): 1% | growth at 10 µM (SN12C [10]): -8% | growth at 10 µM (Hs-578T): 18% | IC50 [11]: 76 nM
